Bioassay records from PubChem BioAssay.
HSV augment: increases HSV replication in cells. HSV replication augmentation in cells, fold increase. 220,000 tested, 0.005% active. maximum fold increase. AID 1956; in the data active = maximum fold increase above about 1.5; tested in PC3 cells
Rad51 HR inh: Rad51 (human) homologous recombination inhibition | AID 1385 | Q06609 | hRad51 DNA strand exchange, fluorescence dequenching | 200,000 tested, 0.085% active | inhibition, % at 10 µM;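 active = inhibition above 40% at the single screening dose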
Target sequence (Q06609 whole entry, looked up): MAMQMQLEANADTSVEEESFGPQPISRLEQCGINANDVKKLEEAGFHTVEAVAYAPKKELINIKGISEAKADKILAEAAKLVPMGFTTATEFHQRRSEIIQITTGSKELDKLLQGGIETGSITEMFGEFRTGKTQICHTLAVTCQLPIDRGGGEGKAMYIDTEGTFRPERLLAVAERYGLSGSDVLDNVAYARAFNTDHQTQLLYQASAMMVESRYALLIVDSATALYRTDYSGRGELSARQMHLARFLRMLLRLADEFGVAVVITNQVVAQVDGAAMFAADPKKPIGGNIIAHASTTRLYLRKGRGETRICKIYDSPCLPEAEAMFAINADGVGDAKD
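Material: human Rad51–ssDNA filaments; Probe or stimulus: labelled 47-mer dsDNA for strand exchange; Doses: single 10 µM dose; Incubation: 37 °C 15-min filament assembly, 30-min compound preincubation, 15-min exchange; Technique: FRET fluorescence dequenching, excitation 485 nm, emission 520 nm; Measure: Fluorescence-based percent inhibition, control- and blank-normalised; Benchmarks: plate control and blank wells.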
HSF1 inh: HSF1 inhibition; NIH3T3-HGL HSE-luciferase, MG132-induced, luminescence 8 h; active compounds read low; activity change, negative = inhibition, % at 7.5 µM (by protocol); 300,000 tested, 0.77% active; AID 2098;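 active = more than half of replicate wells show activity change below -50%, luminescence cut by over half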;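 note: luciferase reports HSF-1 transcriptional activity via heat shock element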
Hsp70 act: switches on Hsp70 transcription. HeLa Hsp70 promoter luciferase reporter, luminescence; scaled: vehicle 0, proteasome-inhibitor control 100%. activation, % at 10 µM. 200,000 tested, 0.04% active. AID 1203;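 active = activation above the mean across all tested compounds plus 3 SD, cutoff set per campaign, cut at about 5.5% in these data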
MDM2 E3 inh: blocks human Mdm2 ubiquitin ligase activity; Q00987; cell-based MDM2 ubiquitination luciferase reporter, 2 h; 0 = plate control, 100 = twice control, blank-subtracted; signal enhancement, % at 5 µM; 210,000 tested, 0.11% active;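 active = signal enhancement of 30% or more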;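 note: luminescence tracks abundance of the self-degrading MDM2-luciferase fusion protein; higher signal means inhibition of MDM2 E3 ligase activity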
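Timing – 2 h compound exposure at 37 °C · Assay system – mammalian cells stably expressing self-ubiquitinating, self-degrading MDM2 E3–luciferase fusion · Amount – 2000 cells seeded into each well · Measure – % luminescence enhancement versus blank-corrected plate control mean · Measured by – SteadyLite luminescence, 15 min reagent step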
HSF1 activator: increases HSF-1 driven luciferase reporter signal; NIH3T3-HGL HSF-1 luciferase reporter, MG132, 8 h; 100% = twice DMSO control signal; activation, % at 9 µM; 300,000 tested, 1.7% active; AID 504408;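 active = mean replicate activation of at least 50% with a set share of replicates each reaching 50%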
Of the large screens only hits and unclear results are named; the others gave an inactive call. In the library only some 2.6% were active in any assay of this set; here they are far more common.

O=C1C(=O)c2cccc3cccc1c23	none
CCCc1[nH]nc2c1C1(C(=O)N(Cc3ccccc3)c3ccccc31)C(C(=O)OC)=C(N)O2 (stereo not given)	HSF1 activator 55.5
C=CCn1c(O)c(C(C)=NCCN2CCCCC2)c(=O)[nH]c1=O	none
CCCC(=O)c1ccc(CP(=O)(OCC)OCC)o1	none (no result: Hsp70 act)
CC1(CCl)CN1S(=O)(=O)c1ccccc1 (stereo not given)	none (no result: Hsp70 act)
CCC(=NCC1CCCO1)c1c(O)n(-c2ccccc2C)c(=O)[nH]c1=O (stereo not given)	none (no result: Hsp70 act)
O=C1C(=O)c2ccccc2-c2ccccc21	HSF1 inh -94.3
CSCc1nnc2n1-c1ccc(Cl)cc1C(c1ccccc1)=NC2	HSF1 inh -86.6
CCCc1[nH]nc2c1C1(C(=O)N(CC(N)=O)c3ccccc31)C(C(=O)OC)=C(N)O2 (stereo not given)	none
c1cncc(C2CCCCN2)c1 (stereo not given)	none (no result: Hsp70 act)
C=CCn1c(O)c(C(C)=NC2CCN(Cc3ccccc3)CC2)c(=O)[nH]c1=O	HSF1 inh -87.8 (no result: Hsp70 act, MDM2 E3 inh)
CS(=O)(=O)NCc1nnc2n1-c1ccc(Cl)cc1C(c1ccccc1)=NC2	none
C=CCn1c(O)c(/C(C)=N/N2CCCCC2)c(=O)[nH]c1=O	HSF1 activator 67.0 (no result: Rad51 HR inh, Hsp70 act, MDM2 E3 inh)
CC(C)(C)c1cc(OC(=O)Cc2ccccc2)ccc1O	none (no result: HSV augment, Rad51 HR inh, Hsp70 act, MDM2 E3 inh)
O=C(N=Nc1c(O)[nH]c(=O)[nH]c1=O)C1COc2cc3ccccc3cc2O1 (stereo not given)	none
C/C(=N\N1CCN(C)CC1)c1c(O)[nH]c(=O)[nH]c1=O	none
CCN(CC)c1ccc(CN2CC=C(c3ccc(F)cc3)CC2)cc1	none (no result: MDM2 E3 inh)
Cc1ccc2c(c1)[C@@H]1CN(C)CC[C@@H]1N2C(=O)Nc1cccc(C(F)(F)F)c1	none
O=[N+]([O-])[N-][n+]1cnn(Cc2ccc(Cl)cc2)c1	none
Cc1ccsc1/C=C1\C(=O)NC(=S)N(C)C1=O	HSF1 inh -66.8 (no result: HSV augment, Rad51 HR inh, Hsp70 act, MDM2 E3 inh)
CC(C)(O)/C=C/C(=O)C(C)(O)C1C(O)CC2(C)C3CC=C4C(C=C(O)C(=O)C4(C)C)C3(C)C(=O)CC12C (stereo not given)	HSF1 inh 69.1, HSF1 activator 69.1 (no result: HSV augment, Rad51 HR inh, Hsp70 act, MDM2 E3 inh)
CC1(C)C[C@H]2C=C(C=O)[C@]3(C=O)C[C@]3(C)[C@H]2C1	HSF1 inh -75.7
COc1cccc(C2=NOC(C(=O)N3CCC4(CC3)OCCO4)C2)c1 (stereo not given)	Rad51 HR inh 87.4
COC(=O)C1=C(c2cc3ccccc3o2)C[C@@H]2CC[C@H]1N2C(=O)NCc1ccc(C(F)(F)F)cc1	none (no result: Hsp70 act, MDM2 E3 inh)
COc1cc2c(cc1OC)CN(c1ccc([N+](=O)[O-])c(C(F)(F)F)c1)CC2	HSF1 activator 121.2
O=C(C1CCCO1)N1CCC2(CC1)OCCO2 (stereo not given)	HSF1 inh -90.0
C=CC[N+]1(C)CC[C@]23c4c5ccc(O)c4O[C@H]2C(=O)CC[C@@]3(O)[C@H]1C5 (stereo not given in full)	none (no result: HSV augment, Rad51 HR inh, Hsp70 act, MDM2 E3 inh)
Cc1ccc2c(c1)C1CN(C)CCC1N2C(=O)Nc1cccc(C(F)(F)F)c1 (stereo not given)	HSF1 inh -70.4
Cc1cc([N+](=O)[O-])c2ccccc2[n+]1[O-]	HSF1 inh -78.0 (no result: Rad51 HR inh, Hsp70 act)
CCCCC1C(=O)NC(=S)NC1=O	HSF1 inh -66.7 (no result: Rad51 HR inh, MDM2 E3 inh)
C=CCn1c(O)c(C(CC)=NCC2CCCO2)c(=O)[nH]c1=O (stereo not given)	HSF1 activator 64.9 (no result: Rad51 HR inh, Hsp70 act)
COc1ccc(CN2CC=C(c3ccc(F)cc3)CC2)cc1Br	HSF1 inh -67.9 (no result: HSV augment, Rad51 HR inh, Hsp70 act, MDM2 E3 inh)
O=C1NC(=S)NC(=O)C1C1CCCCC1	none (no result: Hsp70 act, MDM2 E3 inh)
Cc1cc(C)nc(-n2c(C)nc3cc(Cl)ccc3c2=O)c1	HSF1 inh -77.9
CSc1ccccc1NP1(=O)OCC(C)([N+](=O)[O-])CO1 (stereo not given)	none (no result: HSV augment, Rad51 HR inh, Hsp70 act, MDM2 E3 inh)
CC/C(=N\N1CCN(C)CC1)c1c(O)[nH]c(=O)[nH]c1=O	none
CCOC(=O)c1c(C)n(Cc2ccco2)c2c1cc(O)c1ccccc12	none
OCC1(CO)COC(c2cccnc2)N1 (stereo not given)	HSF1 activator 66.0
COc1ccc(Oc2cc(NC(=O)c3nn(C)cc3[N+](=O)[O-])cc([N+](=O)[O-])c2)cc1	HSF1 inh -53.8
